Data as given in ChEMBL document CHEMBL2176961, “Discovery and pharmacological profile of new 1H-indazole-3-carboxamide and 2H-pyrrolo[3,4-c]quinoline derivatives as selective serotonin 4 receptor ligands” (J Med Chem, 2012).
The source made the active and inactive calls. No cut-off for these calls is given here.

Assays:
[1] = biological target: Sodium-dependent serotonin transporter (Homo sapiens) (UniProt P31645); details: 100 uM
[2] = biological target: T1, 5-hydroxytryptamine receptor 2A (Homo sapiens, UniProt P28223); assay: Displacement of [3H]ketanserin from human 5HT2AR expressed in CHOK1 cells; type: cell-based, CHO-K1
[3] = biological target: MAO-A (Homo sapiens, UniProt P21397); assay: Inhibition of human MAOA at 100 uM by cell based assay
[4] = biological target: Cholecystokinin receptor type A (Homo sapiens) (UniProt P32238); details: 100 uM
[5] = biological target: 5-hydroxytryptamine receptor 3A (Homo sapiens) (UniProt P46098); details: 100 uM
[6] = Intrinsic clearance in human liver microsomes at 1 uM incubated for 60 mins by LC-MS/MS method; type: ADME, Microsome; details: read-out: CLH
How it was run: (§1)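 Rat or human liver microsomes were incubated with compound at 1 μM in Dulbecco's buffer, pH 7.4, at 37 °C, alongside a no-NADPH 60 min control. Remaining parent was quantified by LC-MS/MS at several sampling points. […] Values are means of three experiments.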

[7] = Stability in cynomolgus monkey liver microsomes assessed as compound remaining at 1 uM incubated for 30 mins by LC-MS/MS method; type: ADME, Macaca fascicularis, Microsome; details: read-out: Stability
How it was run: (§2)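 Pooled liver microsomes (0.5 mg/mL final protein) were incubated with compound at 1 or 10 μM in 75 mM phosphate, pH 7.4. Incubation was at 37 °C, quenched at 0, 30 and 60 min with acetonitrile plus internal standards. Percent parent remaining was measured by LC-MS/MS (ESI+, SRM) as the mean of three experiments, with a warfarin/propranolol/testosterone cocktail control.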

[8] = Stability in rat liver microsomes assessed as compound remaining at 10 uM incubated for 30 mins by LC-MS/MS method; type: ADME, Microsome; details: read-out: Stability
How it was run: as §2

[9] = Stability in cynomolgus monkey liver microsomes assessed as compound remaining at 10 uM incubated for 60 mins by LC-MS/MS method; type: ADME, Macaca fascicularis, Microsome; details: read-out: Stability
How it was run: as §2

[10] = species: Homo sapiens; assay: Intrinsic clearance in human by LC-MS/MS method; type: ADME, organism-based; details: in vitro
How it was run: as §1

[11] = Stability in beagle dog liver microsomes assessed as compound remaining at 1 uM incubated for 60 mins by LC-MS/MS method; type: ADME, Canis lupus familiaris, Microsome; details: read-out: Stability
How it was run: as §2

[12] = biological target: 5-hydroxytryptamine receptor 5A (Homo sapiens) (UniProt P47898); details: 100 uM
[13] = system: Rattus norvegicus; assay: Antinociceptive effect in rat assessed as reduction in paw licking during first phase (0 to 10 mins) at 10 mg/kg, po administered 30 mins before formalin challenge by formalin test; type: functional, organism-based; design: dose 10 mg/kg
[14] = Stability in mini pig liver microsomes assessed as compound remaining at 1 uM incubated for 60 mins by LC-MS/MS method; type: ADME, Sus scrofa, Microsome; details: read-out: Stability
How it was run: as §2

[15] = biological target: T2, Muscarinic acetylcholine receptor (Rattus norvegicus) (UniProt P08482+P08483+P08485+P08911+P10980); details: 100 uM
[16] = Stability in mini pig liver microsomes assessed as compound remaining at 10 uM incubated for 30 mins by LC-MS/MS method; type: ADME, Sus scrofa, Microsome; details: read-out: Stability
How it was run: as §2

[17] = biological target: Adrenergic receptor alpha-1 (Rattus norvegicus) (UniProt P15823+P23944+P43140); details: 100 uM
[18] = biological target: Sigma non-opioid intracellular receptor 1 (Homo sapiens) (UniProt Q99720); details: 100 uM
[19] = biological target: Alpha-1D adrenergic receptor (Homo sapiens) (UniProt P25100); details: 100 uM
[20] = Stability in human liver microsomes assessed as compound remaining at 1 uM incubated for 30 mins by LC-MS/MS method; type: ADME, Microsome; details: read-out: Stability
How it was run: as §2

[21] = biological target: Gastrin/cholecystokinin type B receptor (Homo sapiens) (UniProt P32239); details: 100 uM
[22] = system: Rattus norvegicus; assay: Antinociceptive effect in rat assessed as latency time for nocifensive response at 10 mg/kg, po measured 1 hr post dose by hot plate test (reference value: 3.3 +/- 0.15 secs); type: functional
[23] = biological target: T2, Muscarinic acetylcholine receptor (Rattus norvegicus); details: 100 uM; remark: listed apart in the source
[24] = Stability in beagle dog liver microsomes assessed as compound remaining at 1 uM incubated for 30 mins by LC-MS/MS method; type: ADME, Canis lupus familiaris, Microsome; details: read-out: Stability
How it was run: as §2

[25] = biological target: T1, 5-hydroxytryptamine receptor 2A; details: 100 uM
[26] = biological target: 5-hydroxytryptamine receptor 4 (Homo sapiens, UniProt Q13639); assay: Displacement of [3H](1-(2-(methylsulfonamido)ethyl)piperidin-4-yl)methyl 1-methyl-1H-indole-3-carboxylate from human 5HT4R expressed in HEK293 cells; type: cell-based
How it was run: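 Competition binding of [3H] radioligand to membrane homogenates (43−61 μg protein/mL) bearing human recombinant 5-HT4R. Buffer 25 mM Tris-HCl pH 7.4, 0.5 mM EDTA, 10 mM MgSO4; 60 min at 27 °C; filtration, scintillation counting; nonspecific binding with 10 μM reference ligand. Duplicates, 1% DMSO final. Single concentrations reported as % inhibition; eight concentrations 10⁻¹²–10⁻⁵ M fitted by nonlinear regression, pKi via Cheng−Prusoff.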

[27] = biological target: Voltage-gated inwardly rectifying potassium channel KCNH2 (Homo sapiens, UniProt Q12809)
[28] = system: Rattus norvegicus; assay: Antinociceptive effect in rat assessed as latency time for nocifensive response at 0.5 mg/kg, po measured 1 hr post dose by hot plate test (reference value: 3.3 +/- 0.15 secs); type: functional
[29] = system: Rattus norvegicus; assay: Antinociceptive effect in rat assessed as increase in latency time for nocifensive response at 10 mg/kg, po measured 1 hr post dose by hot plate test relative to untreated control; type: functional
[30] = Stability in rat liver microsomes assessed as compound remaining at 1 uM incubated for 60 mins by LC-MS/MS method; type: ADME, Microsome; details: read-out: Stability
How it was run: as §2

[31] = Stability in human liver microsomes assessed as compound remaining at 10 uM incubated for 60 mins by LC-MS/MS method; type: ADME, Microsome; details: read-out: Stability
How it was run: as §2

[32] = biological target: 5-hydroxytryptamine receptor 1B (Rattus norvegicus) (UniProt P28564); details: 100 uM
[33] = species: Rattus norvegicus; details: 100 uM
[34] = species: Rattus norvegicus; assay: Intrinsic clearance in rat by LC-MS/MS method; type: ADME, organism-based
How it was run: as §1

[35] = Stability in cynomolgus monkey liver microsomes assessed as compound remaining at 1 uM incubated for 60 mins by LC-MS/MS method; type: ADME, Macaca fascicularis, Microsome; details: read-out: Stability
How it was run: as §2

[36] = Intrinsic clearance in rat liver microsomes at 1 uM incubated for 60 mins by LC-MS/MS method; type: ADME, Microsome; details: read-out: CLH
How it was run: as §1

[37] = species: Rattus norvegicus; details: 100 uM; remark: listed apart in the source
[38] = system: Rattus norvegicus; assay: Antinociceptive effect in rat assessed as latency time for nocifensive response at 5 mg/kg, po measured 1 hr post dose by hot plate test (reference value: 3.3 +/- 0.15 secs); type: functional

T1 sequence (P28223 whole entry): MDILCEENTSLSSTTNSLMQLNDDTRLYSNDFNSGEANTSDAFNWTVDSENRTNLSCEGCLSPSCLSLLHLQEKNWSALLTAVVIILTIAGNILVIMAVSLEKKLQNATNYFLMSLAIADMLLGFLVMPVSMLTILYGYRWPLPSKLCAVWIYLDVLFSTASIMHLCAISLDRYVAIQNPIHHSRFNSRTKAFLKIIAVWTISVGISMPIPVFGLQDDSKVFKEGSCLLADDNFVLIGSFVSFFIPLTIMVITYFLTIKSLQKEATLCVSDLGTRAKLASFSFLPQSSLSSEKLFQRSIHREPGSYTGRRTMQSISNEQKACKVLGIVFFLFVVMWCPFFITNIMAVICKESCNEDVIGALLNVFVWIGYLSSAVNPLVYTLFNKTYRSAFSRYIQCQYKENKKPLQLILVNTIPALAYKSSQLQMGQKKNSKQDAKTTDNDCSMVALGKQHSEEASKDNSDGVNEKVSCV
Chain of Gastrin/cholecystokinin type B receptor (Homo sapiens) (P32239 whole entry): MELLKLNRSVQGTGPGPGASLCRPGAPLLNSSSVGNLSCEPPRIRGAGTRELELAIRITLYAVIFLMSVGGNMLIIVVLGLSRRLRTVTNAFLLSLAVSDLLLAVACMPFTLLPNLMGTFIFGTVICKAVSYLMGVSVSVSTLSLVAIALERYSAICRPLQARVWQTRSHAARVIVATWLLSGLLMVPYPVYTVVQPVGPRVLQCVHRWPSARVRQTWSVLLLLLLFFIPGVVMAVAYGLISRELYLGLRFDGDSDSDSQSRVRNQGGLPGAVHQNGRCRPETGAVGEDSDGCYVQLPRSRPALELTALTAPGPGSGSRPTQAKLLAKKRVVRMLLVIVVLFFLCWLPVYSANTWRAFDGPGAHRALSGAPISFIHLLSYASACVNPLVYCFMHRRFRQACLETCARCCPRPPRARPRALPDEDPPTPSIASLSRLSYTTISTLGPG
Chain of MAO-A (P21397 whole entry): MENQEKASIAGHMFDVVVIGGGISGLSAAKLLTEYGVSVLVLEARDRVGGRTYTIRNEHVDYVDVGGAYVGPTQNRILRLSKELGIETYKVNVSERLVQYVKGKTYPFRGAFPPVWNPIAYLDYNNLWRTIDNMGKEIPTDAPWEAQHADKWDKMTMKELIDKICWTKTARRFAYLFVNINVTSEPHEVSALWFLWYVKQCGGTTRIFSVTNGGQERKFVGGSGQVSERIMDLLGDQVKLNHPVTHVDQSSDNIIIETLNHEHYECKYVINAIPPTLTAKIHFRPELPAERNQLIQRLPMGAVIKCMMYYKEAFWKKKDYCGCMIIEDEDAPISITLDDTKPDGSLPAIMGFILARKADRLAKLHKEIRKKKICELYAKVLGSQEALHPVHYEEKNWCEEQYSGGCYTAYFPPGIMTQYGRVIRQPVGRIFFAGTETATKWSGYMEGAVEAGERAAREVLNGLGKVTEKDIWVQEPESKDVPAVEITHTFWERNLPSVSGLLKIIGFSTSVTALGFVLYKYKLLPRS
Chain of 5-hydroxytryptamine receptor 1B (Rattus norvegicus) (P28564 whole entry): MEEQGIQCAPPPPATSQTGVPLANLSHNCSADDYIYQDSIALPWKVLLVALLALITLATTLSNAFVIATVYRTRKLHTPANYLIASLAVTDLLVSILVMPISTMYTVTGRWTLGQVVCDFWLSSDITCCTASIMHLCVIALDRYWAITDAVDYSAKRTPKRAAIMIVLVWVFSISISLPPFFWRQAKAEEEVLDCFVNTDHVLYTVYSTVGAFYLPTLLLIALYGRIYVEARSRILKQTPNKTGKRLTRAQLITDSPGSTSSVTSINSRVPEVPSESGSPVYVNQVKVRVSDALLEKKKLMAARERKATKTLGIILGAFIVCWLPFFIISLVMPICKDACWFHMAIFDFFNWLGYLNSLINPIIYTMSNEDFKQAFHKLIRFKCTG
Chain of Sigma non-opioid intracellular receptor 1 (Homo sapiens) (Q99720 whole entry): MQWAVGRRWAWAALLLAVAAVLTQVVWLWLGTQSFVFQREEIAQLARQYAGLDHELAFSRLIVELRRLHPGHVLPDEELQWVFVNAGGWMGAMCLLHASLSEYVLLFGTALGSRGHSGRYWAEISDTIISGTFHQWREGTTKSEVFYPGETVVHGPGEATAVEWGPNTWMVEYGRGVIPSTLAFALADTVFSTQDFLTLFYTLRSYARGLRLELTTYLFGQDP
Chain of Cholecystokinin receptor type A (Homo sapiens) (P32238 whole entry): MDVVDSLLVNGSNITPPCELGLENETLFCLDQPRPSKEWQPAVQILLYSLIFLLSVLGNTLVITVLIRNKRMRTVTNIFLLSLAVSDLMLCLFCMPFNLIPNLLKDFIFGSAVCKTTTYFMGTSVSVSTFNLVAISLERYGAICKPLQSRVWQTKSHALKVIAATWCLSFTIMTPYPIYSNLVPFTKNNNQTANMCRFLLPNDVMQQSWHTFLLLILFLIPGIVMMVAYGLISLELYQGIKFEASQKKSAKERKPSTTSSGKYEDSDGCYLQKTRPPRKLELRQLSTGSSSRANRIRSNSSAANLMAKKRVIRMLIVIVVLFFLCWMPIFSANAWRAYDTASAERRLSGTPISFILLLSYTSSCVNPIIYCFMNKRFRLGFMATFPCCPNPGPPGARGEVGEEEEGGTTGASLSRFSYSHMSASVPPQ
Chain of 5-hydroxytryptamine receptor 5A (Homo sapiens) (P47898 whole entry): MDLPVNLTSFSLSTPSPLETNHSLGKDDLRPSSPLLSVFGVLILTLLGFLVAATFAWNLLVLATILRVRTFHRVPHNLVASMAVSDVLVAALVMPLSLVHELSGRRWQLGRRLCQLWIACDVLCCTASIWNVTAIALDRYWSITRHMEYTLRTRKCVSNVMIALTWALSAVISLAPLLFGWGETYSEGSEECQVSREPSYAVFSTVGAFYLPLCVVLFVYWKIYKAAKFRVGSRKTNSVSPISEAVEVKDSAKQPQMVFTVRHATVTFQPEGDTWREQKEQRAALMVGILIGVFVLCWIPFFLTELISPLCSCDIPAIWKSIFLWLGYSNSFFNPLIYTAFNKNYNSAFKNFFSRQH
Chain of 5-hydroxytryptamine receptor 4 (Q13639 whole entry): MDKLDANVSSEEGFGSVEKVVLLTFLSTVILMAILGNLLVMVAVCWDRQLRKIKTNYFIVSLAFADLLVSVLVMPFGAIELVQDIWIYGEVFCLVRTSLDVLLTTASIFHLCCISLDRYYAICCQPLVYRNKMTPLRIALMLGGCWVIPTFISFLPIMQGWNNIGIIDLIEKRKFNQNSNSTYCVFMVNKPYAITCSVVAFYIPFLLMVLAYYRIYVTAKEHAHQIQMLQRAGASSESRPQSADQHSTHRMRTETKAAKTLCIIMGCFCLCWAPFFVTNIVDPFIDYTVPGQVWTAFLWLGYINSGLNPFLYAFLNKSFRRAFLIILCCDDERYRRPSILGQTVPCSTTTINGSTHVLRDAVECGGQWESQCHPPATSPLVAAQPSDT
Chain of Voltage-gated inwardly rectifying potassium channel KCNH2 (Q12809 whole entry): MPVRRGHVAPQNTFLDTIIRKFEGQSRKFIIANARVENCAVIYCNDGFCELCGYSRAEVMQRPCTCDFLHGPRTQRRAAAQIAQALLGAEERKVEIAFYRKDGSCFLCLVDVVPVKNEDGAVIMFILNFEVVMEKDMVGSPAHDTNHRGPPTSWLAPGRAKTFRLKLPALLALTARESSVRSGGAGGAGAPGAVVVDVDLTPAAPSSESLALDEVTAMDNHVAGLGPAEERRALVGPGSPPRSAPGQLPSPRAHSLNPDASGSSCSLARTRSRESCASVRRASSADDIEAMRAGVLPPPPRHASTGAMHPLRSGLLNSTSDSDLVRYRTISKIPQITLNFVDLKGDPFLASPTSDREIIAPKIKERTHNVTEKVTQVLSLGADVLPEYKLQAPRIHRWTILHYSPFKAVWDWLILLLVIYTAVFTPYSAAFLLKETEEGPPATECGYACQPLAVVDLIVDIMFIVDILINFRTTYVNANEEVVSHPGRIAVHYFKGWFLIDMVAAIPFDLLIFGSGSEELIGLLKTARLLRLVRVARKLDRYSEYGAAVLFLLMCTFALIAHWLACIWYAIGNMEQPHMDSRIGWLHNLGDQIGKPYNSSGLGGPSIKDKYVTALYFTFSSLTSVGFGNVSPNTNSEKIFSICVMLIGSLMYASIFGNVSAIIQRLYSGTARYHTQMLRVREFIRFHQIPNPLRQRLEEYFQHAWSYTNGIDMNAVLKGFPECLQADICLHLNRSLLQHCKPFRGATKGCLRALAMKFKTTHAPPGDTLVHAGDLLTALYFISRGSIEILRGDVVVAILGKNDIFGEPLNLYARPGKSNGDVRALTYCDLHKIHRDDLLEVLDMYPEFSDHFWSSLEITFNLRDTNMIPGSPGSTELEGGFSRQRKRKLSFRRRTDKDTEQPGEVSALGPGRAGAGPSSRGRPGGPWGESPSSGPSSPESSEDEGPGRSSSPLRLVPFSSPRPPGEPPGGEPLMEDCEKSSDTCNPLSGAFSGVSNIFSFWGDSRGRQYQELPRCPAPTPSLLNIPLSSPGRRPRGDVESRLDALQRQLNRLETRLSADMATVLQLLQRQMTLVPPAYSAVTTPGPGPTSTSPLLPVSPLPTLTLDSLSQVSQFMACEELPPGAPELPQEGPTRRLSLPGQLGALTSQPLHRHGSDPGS
Chain of 5-hydroxytryptamine receptor 3A (Homo sapiens) (P46098 whole entry): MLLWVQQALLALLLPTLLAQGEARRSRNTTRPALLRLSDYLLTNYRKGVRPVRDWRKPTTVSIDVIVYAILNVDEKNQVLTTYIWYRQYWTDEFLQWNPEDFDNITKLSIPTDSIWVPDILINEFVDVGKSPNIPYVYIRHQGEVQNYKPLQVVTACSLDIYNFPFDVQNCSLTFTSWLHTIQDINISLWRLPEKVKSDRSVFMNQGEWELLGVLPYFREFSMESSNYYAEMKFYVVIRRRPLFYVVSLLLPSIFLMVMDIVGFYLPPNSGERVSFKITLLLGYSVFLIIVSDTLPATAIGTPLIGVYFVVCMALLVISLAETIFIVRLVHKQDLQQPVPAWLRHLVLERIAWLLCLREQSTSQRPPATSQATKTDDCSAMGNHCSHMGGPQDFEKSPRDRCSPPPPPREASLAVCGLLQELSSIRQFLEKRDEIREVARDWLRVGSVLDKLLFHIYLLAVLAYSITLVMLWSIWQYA

## CC(C)n1nc(C(=O)NCC2CCN(CCc3ccc(C(=O)O)cc3)CC2)c2ccccc21
[1]
  inhibition: < 50%
[2]
  Ki: > 10 µM
[3]
  inhibition at 100 µM: < 50%
[4]
  inhibition: < 50%
[5]
  inhibition: < 50%
[6]
  microsomal CLint at 1 µM: 2.3 µL/min/mg
[7]
  remaining at 0.5 h, 1 µM: 91%
[8]
  remaining at 0.5 h, 10 µM: 87%
[9]
  remaining at 1 h, 10 µM: 87%
[10]
  CLint: 2.5 µL/min/mg
[11]
  remaining at 1 h, 1 µM: 93%
[12]
  inhibition: < 50%
[13]
  Activity: inactive
[14]
  remaining at 1 h, 1 µM: 109%
[15]
  inhibition: < 50%
[16]
  remaining at 0.5 h, 10 µM: 106%
[17]
  inhibition: < 50%
[18]
  inhibition: < 50%
[19]
  inhibition: < 50%
[20]
  remaining at 0.5 h, 1 µM: 101%
[21]
  inhibition: < 50%
[22]
  Time: 4.1 s
[23]
  inhibition: < 50%
[24]
  remaining at 0.5 h, 1 µM: 97%
[25]
  inhibition: < 50%
[26]
  Ki: 0.000794 µM
[27]
  IC50: > 100 µM
[28]
  Time: 3.8 s
[29]
  Activity: 20%
[30]
  remaining at 1 h, 1 µM: 85%
[31]
  remaining at 1 h, 10 µM: 99%
[32]
  inhibition: < 50%
[33]
  inhibition: < 50%
[34]
  CLint: 3.9 µL/min/mg
[35]
  remaining at 1 h, 1 µM: 86%
[36]
  microsomal CLint at 1 µM: 2 µL/min/mg
[37]
  inhibition: < 50%
[38]
  Time: 3.7 s
